# Data reported in ChEMBL document CHEMBL4689842, “EUbOPEN Chemogenomics Library wave 1” (2021).
# What was measured:
# Format in all cases: toxicity, cell-based
# Fibroblast = test: Multiplex assay against human fibroblast
# How it was run: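 Values for tubulin, mitochondrial-mass and membrane-permeability phenotypes are per cents of cells with healthy nuclei. These cells were identified by CellPathfinder machine-learning gating of live cells that had been stained at seeding with Hoechst33342, BioTracker Green Microtubule Cytoskeleton Dye, MitoTracker Red and Annexin V Alexa Fluor 680 and imaged on a CQ1 microscope at 37°C and 5% CO2 after compound addition. The gating first set Hoechst high-intensity objects apart from normal cells, then split normal cells into healthy, pyknosed or fragmented nuclei, and pyknosed cells into mitotic or apoptotic.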
# HEK-293T = test: Incucyte cell viability with HEK293T; settings: human, 10 µM, compound concentration 10 uM; note: filed as whole numbers so only -1 and 0 and 1 occur
# U2OS = test: Incucyte cell viability with U2OS; settings: human, 10 µM, compound concentration 10 uM; note: filed as whole numbers so only -1 and 0 and 1 occur
# [1] = 12 h, 1 µM, compound concentration 1 uM, replicate 1
# [2] = 12 h, 1 µM, compound concentration 1 uM, replicate 2
# [3] = 12 h, 10 µM, compound concentration 10 uM, replicate 1
# [4] = 12 h, 10 µM, compound concentration 10 uM, replicate 2
# [5] = 24 h, 1 µM, compound concentration 1 uM, replicate 1
# [6] = 24 h, 1 µM, compound concentration 1 uM, replicate 2
# [7] = 24 h, 10 µM, compound concentration 10 uM, replicate 1
# [8] = 24 h, 10 µM, compound concentration 10 uM, replicate 2
# [9] = 6 h, replicate number 1, timepoint 6 hours
# [10] = 12 h, replicate number 1, timepoint 12 hours
# [11] = 18 h, replicate number 1, timepoint 18 hours
# [12] = 24 h, replicate number 1, timepoint 24 hours
structure (smiles),measurement,setting,value
CN(C)C/C=C/C(=O)Nc1cc2c(Nc3ccc(F)c(Cl)c3)ncnc2cc1O[C@H]1CCOC1.O=C(O)/C=C\C(=O)O.O=C(O)/C=C\C(=O)O [AFATINIB DIMALEATE],Population Apoptotic (%),Fibroblast; [1],66%
same,Population Fragmented Nuclei (%),Fibroblast; [1],30%
same,Population Healthy Nuclei (%),Fibroblast; [1],53%
same,Population Hoechst High Intensity Objects (%),Fibroblast; [1],13%
same,Population Membrane Permeable-Phenotype (%),Fibroblast; [1],13%
same,Population Mitochondria Different-Phenotype (%),Fibroblast; [1],3%
same,Population Mitotic Cells (%),Fibroblast; [1],33%
same,Population Normal (%),Fibroblast; [1],86%
same,Population Pyknosed Nuclei (%),Fibroblast; [1],16%
same,Population Tubulin-Different-Phenotype (%),Fibroblast; [1],10%
same,Total Cell Count,Fibroblast; [1],234
same,Population Apoptotic (%),Fibroblast; [2],45%
same,Population Fragmented Nuclei (%),Fibroblast; [2],60%
same,Population Healthy Nuclei (%),Fibroblast; [2],21%
same,Population Hoechst High Intensity Objects (%),Fibroblast; [2],38%
same,Population Membrane Permeable-Phenotype (%),Fibroblast; [2],7%
same,Population Mitochondria Different-Phenotype (%),Fibroblast; [2],30%
same,Population Mitotic Cells (%),Fibroblast; [2],54%
same,Population Normal (%),Fibroblast; [2],61%
same,Population Pyknosed Nuclei (%),Fibroblast; [2],18%
same,Population Tubulin-Different-Phenotype (%),Fibroblast; [2],15%
same,Total Cell Count,Fibroblast; [2],99
same,Population Apoptotic (%),Fibroblast; [3],58%
same,Population Fragmented Nuclei (%),Fibroblast; [3],27%
same,Population Healthy Nuclei (%),Fibroblast; [3],50%
same,Population Hoechst High Intensity Objects (%),Fibroblast; [3],24%
same,Population Membrane Permeable-Phenotype (%),Fibroblast; [3],18%
same,Population Mitochondria Different-Phenotype (%),Fibroblast; [3],12%
same,Population Mitotic Cells (%),Fibroblast; [3],41%
same,Population Normal (%),Fibroblast; [3],75%
same,Population Pyknosed Nuclei (%),Fibroblast; [3],22%
same,Population Tubulin-Different-Phenotype (%),Fibroblast; [3],68%
same,Total Cell Count,Fibroblast; [3],247
same,Population Apoptotic (%),Fibroblast; [4],22%
same,Population Fragmented Nuclei (%),Fibroblast; [4],33%
same,Population Healthy Nuclei (%),Fibroblast; [4],52%
same,Population Hoechst High Intensity Objects (%),Fibroblast; [4],34%
same,Population Membrane Permeable-Phenotype (%),Fibroblast; [4],16%
same,Population Mitochondria Different-Phenotype (%),Fibroblast; [4],13%
same,Population Mitotic Cells (%),Fibroblast; [4],77%
same,Population Normal (%),Fibroblast; [4],65%
same,Population Pyknosed Nuclei (%),Fibroblast; [4],13%
same,Population Tubulin-Different-Phenotype (%),Fibroblast; [4],91%
same,Total Cell Count,Fibroblast; [4],104
same,Population Apoptotic (%),Fibroblast; [5],72%
same,Population Fragmented Nuclei (%),Fibroblast; [5],35%
same,Population Healthy Nuclei (%),Fibroblast; [5],53%
same,Population Hoechst High Intensity Objects (%),Fibroblast; [5],18%
same,Population Membrane Permeable-Phenotype (%),Fibroblast; [5],5%
same,Population Mitochondria Different-Phenotype (%),Fibroblast; [5],7%
same,Population Mitotic Cells (%),Fibroblast; [5],27%
same,Population Normal (%),Fibroblast; [5],81%
same,Population Pyknosed Nuclei (%),Fibroblast; [5],10%
same,Population Tubulin-Different-Phenotype (%),Fibroblast; [5],13%
same,Total Cell Count,Fibroblast; [5],247
same,Population Apoptotic (%),Fibroblast; [6],50%
same,Population Fragmented Nuclei (%),Fibroblast; [6],54%
same,Population Healthy Nuclei (%),Fibroblast; [6],28%
same,Population Hoechst High Intensity Objects (%),Fibroblast; [6],34%
same,Population Membrane Permeable-Phenotype (%),Fibroblast; [6],0%
same,Population Mitochondria Different-Phenotype (%),Fibroblast; [6],6%
same,Population Mitotic Cells (%),Fibroblast; [6],50%
same,Population Normal (%),Fibroblast; [6],65%
same,Population Pyknosed Nuclei (%),Fibroblast; [6],17%
same,Population Tubulin-Different-Phenotype (%),Fibroblast; [6],12%
same,Total Cell Count,Fibroblast; [6],87
same,Population Apoptotic (%),Fibroblast; [7],57%
same,Population Fragmented Nuclei (%),Fibroblast; [7],29%
same,Population Healthy Nuclei (%),Fibroblast; [7],54%
same,Population Hoechst High Intensity Objects (%),Fibroblast; [7],38%
same,Population Membrane Permeable-Phenotype (%),Fibroblast; [7],19%
same,Population Mitochondria Different-Phenotype (%),Fibroblast; [7],21%
same,Population Mitotic Cells (%),Fibroblast; [7],42%
same,Population Normal (%),Fibroblast; [7],61%
same,Population Pyknosed Nuclei (%),Fibroblast; [7],15%
same,Population Tubulin-Different-Phenotype (%),Fibroblast; [7],61%
same,Population Apoptotic (%),Fibroblast; [8],66%
same,Population Fragmented Nuclei (%),Fibroblast; [8],49%
same,Population Healthy Nuclei (%),Fibroblast; [8],36%
same,Population Hoechst High Intensity Objects (%),Fibroblast; [8],35%
same,Population Membrane Permeable-Phenotype (%),Fibroblast; [8],34%
same,Population Mitochondria Different-Phenotype (%),Fibroblast; [8],26%
same,Population Mitotic Cells (%),Fibroblast; [8],33%
same,Population Normal (%),Fibroblast; [8],64%
same,Population Pyknosed Nuclei (%),Fibroblast; [8],14%
same,Population Tubulin-Different-Phenotype (%),Fibroblast; [8],82%
same,Total Cell Count,Fibroblast; [8],98
same,Growth Rate,HEK-293T; [9],0
same,Growth Rate,HEK-293T; [10],0
same,Growth Rate,HEK-293T; [11],0
same,Growth Rate,HEK-293T; [12],0
same,Growth Rate,"U2OS; 0 h, replicate number 1, timepoint 0 hours",0
same,Growth Rate,"U2OS; 0 h, replicate number 2, timepoint 0 hours",1
same,Growth Rate,U2OS; [9],0
same,Growth Rate,U2OS; [10],0
same,Growth Rate,U2OS; [11],0
same,Growth Rate,U2OS; [12],0
